According to ChEMBL document CHEMBL1137378, “Antibacterial agent discovery using thymidylate synthase biolibrary screening” (J Med Chem, 2006):
Converted amounts (≈) assume the structure as drawn.

Columns and labels:
Homo sapiens = species: Homo sapiens; test: Selectivity Index, Ki for human dihydrofolate reductase/Ki for human thymidylate synthase
Thymidylate synthase [1] = molecular target: Thymidylate synthase (Escherichia coli, UniProt C3SWJ7); test: Inhibition of Escherichia coli thymidylate synthase
Thymidylate synthase (Escherichia coli, UniProt C3SWJ7), sequence (C3SWJ7 whole entry): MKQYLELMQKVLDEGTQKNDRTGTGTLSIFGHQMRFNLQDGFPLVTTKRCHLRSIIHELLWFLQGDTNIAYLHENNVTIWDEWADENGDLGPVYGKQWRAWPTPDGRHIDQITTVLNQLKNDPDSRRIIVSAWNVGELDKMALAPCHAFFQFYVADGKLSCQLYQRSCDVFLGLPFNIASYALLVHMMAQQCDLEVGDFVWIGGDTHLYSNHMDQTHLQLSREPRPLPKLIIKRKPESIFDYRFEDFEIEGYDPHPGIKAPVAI

Thymidylate synthase [2] = molecular target: T1, Thymidylate synthase (Cryptococcus neoformans var. neoformans B-3501A, UniProt P0CS13); test: Inhibition of Cryptococcus neoformans thymidylate synthase
T1 sequence (P0CS13 whole entry): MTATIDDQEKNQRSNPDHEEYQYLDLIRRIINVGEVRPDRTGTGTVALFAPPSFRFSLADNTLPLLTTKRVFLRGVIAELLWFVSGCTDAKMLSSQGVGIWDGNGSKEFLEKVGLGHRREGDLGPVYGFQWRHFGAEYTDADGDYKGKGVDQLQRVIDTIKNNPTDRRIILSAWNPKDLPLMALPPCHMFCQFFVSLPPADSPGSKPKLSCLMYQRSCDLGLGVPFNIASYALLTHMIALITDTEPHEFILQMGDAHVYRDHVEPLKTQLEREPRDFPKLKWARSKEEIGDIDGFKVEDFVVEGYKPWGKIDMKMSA

Dihydrofolate reductase = molecular target: T2, Dihydrofolate reductase (Homo sapiens, UniProt P00374); test: Inhibition of human dihydrofolate reductase
T2 sequence (P00374 whole entry): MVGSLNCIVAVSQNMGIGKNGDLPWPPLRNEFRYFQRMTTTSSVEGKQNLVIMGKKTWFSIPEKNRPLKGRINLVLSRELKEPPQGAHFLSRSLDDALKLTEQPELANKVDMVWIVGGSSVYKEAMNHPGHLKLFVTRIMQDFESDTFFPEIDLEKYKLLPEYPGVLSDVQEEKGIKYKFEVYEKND
Method in brief: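 Purified human DHFR assayed spectrophotometrically at 25 °C by the fall in A340 on DHF reduction. Ki from steady-state kinetics.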

[3] = Specificity Index, Ki for human thymidylate synthase/Ki for Lactobacillus casei thymidylate synthase
[4] = Specificity Index, Ki for human thymidylate synthase/Ki for Escherichia coli thymidylate synthase
[5] = Specificity Index, Ki for human thymidylate synthase/Ki for Cryptococcus neoformans thymidylate synthase
Method in brief: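 Specificity index is Ki of hTS divided by Ki of the pathogen TS (LcTS, EcTS or CnTS). Each enzyme was purified to >95% and assayed spectrophotometrically at 340 nm, 20 °C. Buffer was TES 50 mM pH 7.4 with MgCl2, formaldehyde, EDTA and 2-mercaptoethanol, plus dUMP 100 µM, mTHF 140 µM and enzyme 0.07 µM.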

Enterococcus faecalis = test: Antibacterial activity against Enterococcus faecalis ATCCC29212; assay type: functional
Method in brief: (§1)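 Wild-type strain panel (18 Gram-positive and Gram-negative strains). Bacteria grown in Mueller-Hinton broth at 37 °C for 24 h. Exponentially growing cultures diluted in sterile liquid medium to a final inoculum of about 1 × 10⁴ CFU/mL, then exposed to increasing compound concentrations. MIC taken as the lowest concentration with no evident bacterial growth.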

Escherichia coli [6] = test: Antibacterial activity against Escherichia coli 256; assay type: functional; method in brief: as §1
Escherichia coli [7] = test: Antibacterial activity against Escherichia coli 292; assay type: functional; method in brief: as §1
Vero [8] = test: Cytotoxicity against Vero cells measured as percent of cell growth at 25 mg/L relative to control by MTT assay; assay type: functional, Chlorocebus sabaeus
Method in brief: (§2)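 VERO cells grown in MEM with 5% heat-inactivated (56 °C, 30 min) FCS, penicillin, streptomycin and L-glutamine. Cultures were watched for 2 days and live cells counted. Cells were then exposed to increasing compound concentrations; wells with cells only served as control. After 24 h, mitochondrial dehydrogenase activity was read by MTT. Trypan blue exclusion was also run.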

Vero [9] = test: Cytotoxicity against Vero cells measured as percent of cell growth at 12.05 mg/L relative to control by MTT assay; assay type: functional, Chlorocebus sabaeus; method in brief: as §2
Vero [10] = test: Cytotoxicity against Vero cells measured as percent of cell growth at 6.25 mg/L relative to control by MTT assay; assay type: functional, Chlorocebus sabaeus; method in brief: as §2
Vero [11] = test: Cytotoxicity against Vero cells measured as percent of cell growth at 3.12 mg/L relative to control by MTT assay; assay type: functional, Chlorocebus sabaeus; method in brief: as §2
Listeria monocytogenes [12] = test: Antibacterial activity against Listeria monocytogenes 3; assay type: functional; method in brief: as §1
Listeria monocytogenes [13] = test: Antibacterial activity against Listeria monocytogenes 4; assay type: functional; method in brief: as §1
Listeria monocytogenes [14] = test: Antibacterial activity against Listeria monocytogenes 5; assay type: functional; method in brief: as §1
Listeria monocytogenes [15] = test: Antibacterial activity against Listeria monocytogenes 6; assay type: functional; method in brief: as §1
Listeria monocytogenes [16] = test: Antibacterial activity against Listeria monocytogenes 7; assay type: functional; method in brief: as §1
Listeria monocytogenes [17] = test: Antibacterial activity against Listeria monocytogenes 8; assay type: functional; method in brief: as §1
Listeria monocytogenes [18] = test: Antibacterial activity against Listeria monocytogenes ATCC 4428; assay type: functional; method in brief: as §1
Staphylococcus aureus [19] = test: Antibacterial activity against Staphylococcus aureus 341; assay type: functional; method in brief: as §1
Staphylococcus aureus [20] = test: Antibacterial activity against Staphylococcus aureus 343; assay type: functional; method in brief: as §1
Staphylococcus aureus [21] = test: Antibacterial activity against Staphylococcus aureus K28; assay type: functional; method in brief: as §1
Staphylococcus aureus [22] = test: Antibacterial activity against Staphylococcus aureus ATCC 29213; assay type: functional; method in brief: as §1
[23] = tested on: Staphylococcus haemolyticus; test: Antibacterial activity against Staphylococcus haemolyticus ATCC 2997; assay type: functional; method in brief: as §1
[24] = tested on: Staphylococcus saprophyticus; test: Antibacterial activity against Staphylococcus saprophyticus ATCC 15305; assay type: functional; method in brief: as §1
Citrobacter = test: Antibacterial activity against Citrobacter 224; assay type: functional; method in brief: as §1
Streptococcus = test: Antibacterial activity against Streptococcus 42; assay type: functional; method in brief: as §1
Vero [25] = test: Cytotoxicity against Vero cells measured as percent of cell growth at 50 mg/L relative to control by MTT assay; assay type: functional, Chlorocebus sabaeus; method in brief: as §2
Vero [26] = test: Cytotoxicity against Vero cells measured as percent of cell growth at 1.56 mg/L relative to control by MTT assay; assay type: functional, Chlorocebus sabaeus; method in brief: as §2
Thymidylate synthase [27] = molecular target: T3, Thymidylate synthase (Lactobacillus casei, UniProt P00469); test: Inhibition of Lactobacillus casei thymidylate synthase; design: species or system Lacticaseibacillus casei
T3 sequence (P00469 whole entry): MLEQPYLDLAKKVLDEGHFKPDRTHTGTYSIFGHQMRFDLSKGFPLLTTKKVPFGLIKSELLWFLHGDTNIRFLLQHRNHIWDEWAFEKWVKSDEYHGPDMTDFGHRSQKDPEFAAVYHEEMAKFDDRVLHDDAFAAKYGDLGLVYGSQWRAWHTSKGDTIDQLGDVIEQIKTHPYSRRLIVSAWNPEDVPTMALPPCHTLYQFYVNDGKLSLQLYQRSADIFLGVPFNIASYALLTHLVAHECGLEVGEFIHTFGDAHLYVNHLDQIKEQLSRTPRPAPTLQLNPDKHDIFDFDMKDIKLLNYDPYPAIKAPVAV

Thymidylate synthase [28] = molecular target: Thymidylate synthase (Homo sapiens, UniProt P04818); test: Inhibition of human thymidylate synthase
Thymidylate synthase (Homo sapiens, UniProt P04818), sequence (P04818 whole entry): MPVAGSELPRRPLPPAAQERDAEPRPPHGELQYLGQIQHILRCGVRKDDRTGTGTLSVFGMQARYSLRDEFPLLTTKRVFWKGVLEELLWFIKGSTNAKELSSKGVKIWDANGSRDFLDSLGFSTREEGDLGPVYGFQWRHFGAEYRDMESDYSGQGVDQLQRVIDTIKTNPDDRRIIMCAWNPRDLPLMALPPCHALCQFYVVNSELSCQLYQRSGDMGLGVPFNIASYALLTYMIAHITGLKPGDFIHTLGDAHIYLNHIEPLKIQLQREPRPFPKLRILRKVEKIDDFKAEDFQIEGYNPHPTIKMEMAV

Structure (SMILES) | Selectivity index (Homo sapiens) | Ki (Thymidylate synthase [1]) [µM] | Ki (Thymidylate synthase [2]) [µM] | Ki (Dihydrofolate reductase) [µM] | Ratio Ki [3] | Ratio Ki [4] | Ratio Ki [5] | MIC (Enterococcus faecalis) [µg/mL] | MIC (Escherichia coli [6]) [µg/mL] | MIC (Escherichia coli [7]) [µg/mL] | MIC (Listeria monocytogenes [12]) [µg/mL] | MIC (Listeria monocytogenes [13]) [µg/mL] | MIC (Listeria monocytogenes [14]) [µg/mL] | MIC (Listeria monocytogenes [15]) [µg/mL] | MIC (Listeria monocytogenes [16]) [µg/mL] | MIC (Listeria monocytogenes [17]) [µg/mL] | MIC (Listeria monocytogenes [18]) [µg/mL] | MIC (Staphylococcus aureus [19]) [µg/mL] | MIC (Staphylococcus aureus [20]) [µg/mL] | MIC (Staphylococcus aureus [21]) [µg/mL] | other results
O=C1OC(c2ccc(O)cc2)(c2ccc(O)cc2)c2ccc3ccccc3c21 | – | – | 0.6 | 35 | – | – | – | – | – | – | – | – | – | – | – | – | – | – | – | – | –
Cc1cc(O)c(C(C)C)cc1C1(c2cc(C(C)C)c(O)cc2C)OC(=O)c2ccc3ccccc3c21 | – | – | – | 13 | – | – | – | – | – | – | – | – | – | – | – | – | – | – | – | – | –
O=C1OC(c2ccc(O)cc2)(c2ccc(O)c(Br)c2)c2cccc3cccc1c23 (centres undefined) | < 0.02 | 0.4 | 5.2 | 3.4 | > 132 | > 330 | > 25 | 25 (≈ 55.9 µM) | > 50 | > 50 | 10 (≈ 22.4 µM) | 10 (≈ 22.4 µM) | 10 (≈ 22.4 µM) | 10 (≈ 22.4 µM) | 10 (≈ 22.4 µM) | 25 (≈ 55.9 µM) | 10 (≈ 22.4 µM) | 25 (≈ 55.9 µM) | 10 (≈ 22.4 µM) | 25 (≈ 55.9 µM) | Ki (Thymidylate synthase [27]): 1 µM; Ki (Thymidylate synthase [28]): > 132 µM; MIC (Staphylococcus aureus [22]): 10 µg/mL (≈ 22.4 µM); MIC [23]: 10 µg/mL (≈ 22.4 µM); MIC [24]: 10 µg/mL (≈ 22.4 µM); MIC (Citrobacter): > 50 µg/mL; MIC (Streptococcus): 10 µg/mL (≈ 22.4 µM)

Continued, in another order:

Selectivity index (Homo sapiens) | Ki (Thymidylate synthase [1]) [µM] | Ki (Thymidylate synthase [2]) [µM] | Ki (Dihydrofolate reductase) [µM] | Ratio Ki [3] | Ratio Ki [4] | Ratio Ki [5] | MIC (Enterococcus faecalis) [µg/mL] | MIC (Escherichia coli [6]) [µg/mL] | MIC (Escherichia coli [7]) [µg/mL] | MIC (Listeria monocytogenes [12]) [µg/mL] | MIC (Listeria monocytogenes [13]) [µg/mL] | MIC (Listeria monocytogenes [14]) [µg/mL] | MIC (Listeria monocytogenes [15]) [µg/mL] | MIC (Listeria monocytogenes [16]) [µg/mL] | MIC (Listeria monocytogenes [17]) [µg/mL] | MIC (Listeria monocytogenes [18]) [µg/mL] | MIC (Staphylococcus aureus [19]) [µg/mL] | MIC (Staphylococcus aureus [20]) [µg/mL] | MIC (Staphylococcus aureus [21]) [µg/mL] | Structure (SMILES) | other results
< 0.2 | 0.9 | 2.7 | 33 | > 20 | > 147 | > 49 | – | – | – | – | – | – | – | – | – | – | – | – | – | O=C1OC(c2ccc(O)c(Br)c2)(c2ccc(O)c(Br)c2)c2c1ccc1ccccc21 | –
– | – | 8.1 | – | – | – | – | – | – | – | – | – | – | – | – | – | – | – | – | – | O=C1OC(c2ccc(O)c(Cl)c2)(c2ccc(O)c(Cl)c2)c2ccc3ccccc3c21 | –
< 0.05 | 4.1 | 4.1 | 13 | > 306 | > 60 | > 60 | 5 (≈ 8.92 µM) | > 25 | > 25 | 5 (≈ 8.92 µM) | 2.5 (≈ 4.46 µM) | 5 (≈ 8.92 µM) | 2.5 (≈ 4.46 µM) | 2.5 (≈ 4.46 µM) | 5 (≈ 8.92 µM) | 1 (≈ 1.78 µM) | 2.5 (≈ 4.46 µM) | 1 (≈ 1.78 µM) | 2.5 (≈ 4.46 µM) | O=C1OC(c2ccc(O)c(Br)c2)(c2ccc(O)c(Br)c2)c2ccc(Cl)c3cccc1c23 | Activity (Vero [8]): 85%; Activity (Vero [9]): 97%; Activity (Vero [10]): 97%; Activity (Vero [11]): 95%; MIC (Staphylococcus aureus [22]): 2.5 µg/mL (≈ 4.46 µM); MIC [23]: 5 µg/mL (≈ 8.92 µM); MIC [24]: 1 µg/mL (≈ 1.78 µM); MIC (Citrobacter): > 25 µg/mL; MIC (Streptococcus): 1 µg/mL (≈ 1.78 µM); Activity (Vero [25]): 61%; Activity (Vero [26]): 96%
< 0.05 | 1.1 | 6.5 | 12 | > 136 | > 223 | > 38 | 25 (≈ 57 µM) | > 50 | > 50 | 10 (≈ 22.8 µM) | 10 (≈ 22.8 µM) | 10 (≈ 22.8 µM) | 10 (≈ 22.8 µM) | 10 (≈ 22.8 µM) | 25 (≈ 57 µM) | 10 (≈ 22.8 µM) | 10 (≈ 22.8 µM) | 10 (≈ 22.8 µM) | 10 (≈ 22.8 µM) | O=C1OC(c2ccc(O)c(F)c2)(c2ccc(O)c(F)c2)c2ccc(Cl)c3cccc1c23 | MIC (Staphylococcus aureus [22]): 10 µg/mL (≈ 22.8 µM); MIC [23]: 10 µg/mL (≈ 22.8 µM); MIC [24]: 10 µg/mL (≈ 22.8 µM); MIC (Citrobacter): > 50 µg/mL; MIC (Streptococcus): 10 µg/mL (≈ 22.8 µM)
